# High-throughput results: PubChem, The Scripps Research Institute Molecular Screening Center
# VIM-2 inh: blocks Pseudomonas aeruginosa VIM-2 metallo-beta-lactamase | purified VIM-2, nitrocefin hydrolysis, epi-absorbance fluorescence | inhibition, % at 5.6 µM | hit rate 0.89% among 290,000;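 active = inhibition above the mean of all tested compounds plus 3 SD, cutoff set per screening run, cut at about 7.5% in these data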;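 note: red hydrolysis product quenches plate fluorescence so inhibitors raise well fluorescence; 0% = enzyme with DMSO and 100% = DMSO without enzyme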
# NS3 helicase inh: HCV NS3 helicase inhibition | NS3 helicase DNA unwinding, Cy5 molecular beacon fluorescence | inhibition, % at 10.9 µM | hit rate 0.56% among 290,000 | AID 1800;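 active = inhibition above the mean of all tested compounds plus 3 SD, set per campaign, cut at about 35% in these data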;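 note: 0% = DMSO wells and 100% = thioflavine S control wells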
#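 assay system = NS3 helicase fragment of HCV | buffer or medium = MOPS pH 6.5, MgCl2, DTT, Tween20, BSA | timing = 60 min unwinding reaction at 25 °C after ATP addition | signal = Cy5 beacon fluorescence read at start and 1 h | read-out basis = % inhibition of unwinding | control set = low DMSO, high thioflavine S at 110 µM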
# IMP-1 inh: inhibitors of Pseudomonas aeruginosa IMP-1 metallo-beta-lactamase. hit rate 0.45% among 290,000. AID 1556. purified IMP-1, nitrocefin hydrolysis, epi-absorbance fluorescence. inhibition, % at 5.6 µM;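 active = inhibition above the mean plus 3 SD of all compounds in the same screening run, cut at about 4.5% in these data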;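 note: 0% = IMP-1 with DMSO and 100% = DMSO wells lacking enzyme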
#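 Assay system: purified recombinant IMP-1 beta-lactamase. Input: IMP-1 0.2 nM before substrate addition. Buffer or medium: Zinc- and detergent-supplemented HEPES buffer, pH 7.1. Schedule: 25 °C, 15 min preincubation, 25 min reaction. Signal: Epi-absorbance fluorescence, 480 nm excitation, 530 nm emission. Evaluation: percent inhibition from optical density relative to buffer-blank wells.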
# FID counter: counter-screen for HCV NS3 helicase inhibitors: DNA intercalator displacement | DNA fluorescent intercalator displacement, fluorescence | inhibition, % at 7.9 µM | hit rate 0.17% among 290,000; in the data active = inhibition above about 37%;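 note: 0% = vehicle and 100% = reference compound; higher means more ethidium bromide displaced from hairpin DNA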
# Numbers without * were called inactive. Hits are enriched below; roughly 1.9% of the tested compounds scored in any of these assays.
SMILES,VIM-2 inh,NS3 helicase inh,IMP-1 inh,FID counter
CCC1(C)CC(C(N)=S)CCO1 (configuration not stated),-0.6,0.7,5.3*,-0.4
O=C(CCCN1C(=O)/C(=C\c2cccs2)SC1=S)Nc1ccc(C(=O)O)cc1,-0.4,2.1,-1.0,-21.3
O=[N+]([O-])c1ccc(Cc2cncc(O)c2)cc1,-1.9,15.1,-2.4,1.1
CC(Oc1ccc(Cl)cc1)C(=O)Nc1ccc(S(=O)(=O)N2CCOCC2)cc1 (configuration not stated),-0.3,-11.2,-2.3,-28.6
Cn1cc(CN2CCC(C(=O)Nc3cccc(-c4cccc(F)c4)c3)CC2)cn1,-2.1,-35.5,0.6,26.0
CCc1ccc(OCc2cccc(C(=O)N/N=C\c3cnn(C)c3C)c2)cc1,-1.7,-2.8,6.4*,-16.2
CC(=O)c1ccc(OCc2cc(C(=O)NCCn3nc(C)cc3C)no2)cc1,-0.2,20.6,-3.5,-32.4
Cc1cc(C(=O)Nc2ccc(Br)cc2)cs1,-3.3,-1.3,-2.4,0.8
CCOC(=O)C1=C(C)Nc2sc(C(=O)c3ccc(OC)cc3)c(N)c2C1c1ccc(C(=O)OC)cc1 (configuration not stated),10.6*,-5.6,-2.9,-5.4
COc1cccc(-c2cc(C(F)(F)F)nc(N3CCC(C)CC3)n2)c1,-1.6,-4.0,4.5*,-0.8
COc1ccc(OC)c(S(=O)(=O)NCCO)c1,-0.8,1.6,-2.3,8.4
Oc1ccc(Cl)cc1CNc1nccs1,1.6,2.9,8.4*,-4.5
CN1CCN(C(=O)c2cc3c(=O)n4ccccc4nc3s2)CC1,7.9*,8.4,-0.2,-0.6
Nc1cn(C2OC(CO)C(O)C2O)c(=O)[nH]c1=O (configuration not stated),-1.0,-0.2,6.3*,-4.5
COc1cccc(CC(NC(C)=O)C(=O)NC2CCN(S(=O)(=O)c3ccc(C)cc3)CC2)c1OC (configuration not stated),-2.3,-3.7,-2.5,-8.2
Cc1ccc(N2C=Nc3ccc(C)c4nc(C)cc2c34)cc1,11.2*,0.1,-0.7,10.1
O=C(Nc1cccc(C(=O)O)c1)/C(=C\c1ccccc1)NC(=O)c1cccc2ccccc12,-1.1,16.6,-0.1,-37.0
Cc1ccccc1/C=C/c1cc[n+](C)cc1,0.0,-6.6,-2.3,-1.2
CC(C)c1ccc(NC(=O)c2ccc(NS(C)(=O)=O)cc2)cc1,-5.4,1.3,-4.4,-3.4
COc1cccc(-c2nc(C(=O)NCCCN3CCOCC3)cc3c2[nH]c2ccccc23)c1,8.2*,-120.5,2.9,22.3
Cn1c2ccccc2c(=O)c2cc(C#Cc3ccsc3)ccc21,-0.8,4.4,-2.2,-5.4
Cn1cc(/C=C2\SC(=S)N(N3CCOCC3)C2=O)c2ccccc21,-1.6,-5.8,4.8*,-0.1
O=C(Nc1scc(-c2ccccc2)c1C(=O)O)c1ccco1,-1.7,9.8,4.8*,-5.0
COc1ccc(OC)c(CCNC(=O)CCn2nc(C)c3c(C)n(-c4ccccc4)nc3c2=O)c1,-0.3,1.7,0.0,-54.1
OC(COc1ccc(F)cc1Cl)CN1CCC(Cc2ccccc2)CC1 (configuration not stated),-0.3,-46.6,2.4,38.6*
SMILES,VIM-2 inh,NS3 helicase inh,IMP-1 inh,FID counter
N#CC1=C2SCN(c3ccccc3)CN2C(=O)CC1c1c(Cl)cccc1Cl (configuration not stated),46.2*,22.3,-3.7,-19.4
O=C(N/C(=C/c1cccc([N+](=O)[O-])c1)C(=O)N1CCCCCC1)c1ccco1,-4.2,7.4,-2.9,-36.2
CCN(CC)CCNC(=S)Nc1ccc2nc(N3CCN(CC)CC3)cc(C)c2c1,3.0,-3.0,-2.6,38.5*
Cc1ccc(C(=O)NC2CCCCNC2=O)cc1 (configuration not stated),1.1,-12.1,-2.9,-0.1
CC(C)N1CC(O)=C(c2nc3ccccc3c(=O)[nH]2)C1=N,10.2*,1.3,-4.1,-1.5
CCC1CCCCN1CCCNC(=O)c1c(O)nc2c(C)cccn2c1=O (configuration not stated),9.6*,-4.8,-0.8,0.8
O=C(C1CCC(=O)N(C2CC2)C1)N1CCC(Oc2cccc(C(F)(F)F)c2)CC1 (configuration not stated),-2.8,-1.2,-1.9,-39.1
COc1ccc(NS(=O)(=O)c2cccc(C(=O)O)c2)cc1,-1.4,0.7,-0.7,1.5
Cc1cc(OC(C)C(=O)NCc2ccncc2)c2c(C)c(C)c(=O)oc2c1 (configuration not stated),9.3*,4.9,-1.0,-36.1
CCN1CCN(c2cc(C)c3cc(NC(=S)NCCN(C)C)ccc3n2)CC1,4.0,24.6,-3.1,49.4*
CCc1c(C)c2cc(Cl)c(O)c(CN(C)C)c2oc1=O,-4.9,9.9,7.6*,-5.2
CCNc1nc2c(c(=O)n(C)c(=O)n2C)n1CCCc1ccccc1,-2.1,-0.5,0.6,-18.2
O=C(Nc1scc(-c2cccs2)c1C(=O)O)c1cccs1,2.7,16.2,15.3*,5.4
O=C(N/N=C/C=C/c1ccco1)c1ccncc1,-3.4,8.6,-1.8,-5.7
CCNC(=S)N1CCC(C(N)=O)CC1,-3.9,-6.5,-2.4,0.5
COC(=O)c1ccccc1NC(=O)COC(=O)C1CCCCC1,-0.5,2.4,-2.8,-17.8
O=C(O)CSc1nc2sc3c(c2c(=O)n1-c1ccccc1)CCC3,-0.6,6.5,-2.9,-17.5
O=C(CN1C(=O)/C(=C/c2ccco2)SC1=S)NC1CCS(=O)(=O)C1 (configuration not stated),-2.3,30.6,5.6*,-13.5
O=C(COc1ccc2ccc(=O)oc2c1)Nc1c(Cl)cccc1C(F)(F)F,-1.6,2.0,-0.9,-15.8
Cc1cccc(NC(=O)CSc2ccc3nnc(-c4cccnc4)n3n2)c1,0.8,11.6,-0.9,-7.0
COc1ccc(-c2nn(C)c(=O)c3ccccc23)cc1CNS(C)(=O)=O,8.5*,1.7,-0.9,-11.8
CC(C)CC[n+]1ccn(-c2nc3ccccc3nc2[N-]S(=O)(=O)c2ccccc2)c1,-0.8,-1.9,-2.9,-27.6
Cc1cc(N2CCCC2)nc2ccc(NC(=S)NCCCN3CCC(C)CC3)cc12,0.0,9.7,-2.0,46.8*
COC(=O)c1sc(-c2cccs2)cc1NC(=O)/C=C/C(=O)O,-1.4,9.7,-2.3,-15.2
Cc1c(C=O)c2ccccn2c1C(=O)c1cccs1,8.3*,0.7,-1.9,2.4
SMILES,VIM-2 inh,NS3 helicase inh,IMP-1 inh,FID counter
COc1cnc(SC)nc1Nc1ccc(C#N)cc1,9.1*,-0.2,-2.9,1.2
COc1ccc(-c2cn(CCO)nc2-c2ccc(OC)cc2)cc1,-1.2,-23.1,-0.9,-26.2
O=C(NCCCN1CCOCC1)c1cc2c([nH]c3ccccc32)c(-c2cccc(Br)c2)n1,12.2*,-111.2,-3.2,3.1
CCc1cc(=O)oc2cc(OCC(=O)N3CCC[C@H]3C(=O)O)ccc12,0.2,5.0,-4.2,95.2*
CSc1scc2c1-c1nc(SCC(=O)C(C)(C)C)ncc1CC2,2.0,27.5,9.8*,-22.4
O=c1oc2ccccc2c2oc3cc(O)c(O)cc3c12,5.0,29.8,-3.5,2.5
